Reference: ChEMBL document CHEMBL5143681, “Clerodane Diterpenes from Casearia corymbosa as Allosteric GABAA Receptor Modulators” (J Nat Prod, 2022)
Calls of active or inactive are those of the source. The rule behind the calls is not given here.

How the values were obtained:
Format in all cases: cell-based
[1] = target: T1, GABA-A receptor; alpha-1/beta-2/gamma-2 (Homo sapiens) (UniProt P14867+P47870+P18507); test: Additive positive allosteric modulation of GABAA alpha1beta2gamma2 receptor (unknown origin) stably expressed in CHO cells assessed as activation of GABA-induced response at 0.5 to 4 uM in presence of allopregnanolone by FLIPR assay; details: filed as positive allosteric modulator, dose 0.5-4 µM, DDE = dose-dependent effect
How it was run: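 The FLIPR membrane-potential assay used α1β2γ2-CHO cells. Compound was tested at 0.5, 1.0, 2.0 and 4.0 μM together with a fixed 0.25 μM allopregnanolone, and 2 μM GABA was added at 295 s. The fluorescence change at 270–330 s was normalized to 200 μM GABA. Plates included 2 μM GABA, 200 μM GABA and 0.2% DMSO controls.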

[2] = target: T1, GABA-A receptor; alpha-1/beta-2/gamma-2 (Homo sapiens); test: Positive allosteric modulation of GABAA alpha1beta2gamma2 receptor (unknown origin) stably expressed in CHO cells assessed as activation of GABA-induced response at 10 uM in presence of pregnenolone sulfate by FLIPR assay; details: filed as positive allosteric modulator
How it was run: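 Compound was held at 10 μM with pregnenolone sulfate at 0.001–10 μM in the FLIPR membrane-potential assay on α1β2γ2-CHO cells, and 2 μM GABA was added at 295 s. The fluorescence change at 270–330 s was normalized to 200 μM GABA. Controls were 2 μM GABA, 200 μM GABA and 0.2% DMSO.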

[3] = target: T2, GABA-A receptor; alpha-1/beta-2/gamma-2 (Homo sapiens, UniProt P14867+P18507+P47870); test: Positive allosteric modulation of GABAA alpha1beta2gamma2 receptor (unknown origin) stably expressed in CHO cells assessed as activation of GABA-induced response in presence of GABA by FLIPR assay
T2 sequence (P14867 whole entry): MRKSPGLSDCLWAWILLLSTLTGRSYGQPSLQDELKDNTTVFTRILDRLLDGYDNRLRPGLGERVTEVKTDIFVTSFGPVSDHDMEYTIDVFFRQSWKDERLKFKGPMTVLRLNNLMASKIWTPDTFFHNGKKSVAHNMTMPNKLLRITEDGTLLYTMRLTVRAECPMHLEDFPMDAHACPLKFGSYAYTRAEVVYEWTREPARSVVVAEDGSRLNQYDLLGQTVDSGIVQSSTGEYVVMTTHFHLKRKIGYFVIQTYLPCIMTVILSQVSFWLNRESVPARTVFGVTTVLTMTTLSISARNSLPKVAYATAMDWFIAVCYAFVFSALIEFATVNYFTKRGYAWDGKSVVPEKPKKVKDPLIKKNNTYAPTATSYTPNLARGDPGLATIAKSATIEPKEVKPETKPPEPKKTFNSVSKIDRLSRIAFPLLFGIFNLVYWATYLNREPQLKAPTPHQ
T2 sequence (P47870 whole entry): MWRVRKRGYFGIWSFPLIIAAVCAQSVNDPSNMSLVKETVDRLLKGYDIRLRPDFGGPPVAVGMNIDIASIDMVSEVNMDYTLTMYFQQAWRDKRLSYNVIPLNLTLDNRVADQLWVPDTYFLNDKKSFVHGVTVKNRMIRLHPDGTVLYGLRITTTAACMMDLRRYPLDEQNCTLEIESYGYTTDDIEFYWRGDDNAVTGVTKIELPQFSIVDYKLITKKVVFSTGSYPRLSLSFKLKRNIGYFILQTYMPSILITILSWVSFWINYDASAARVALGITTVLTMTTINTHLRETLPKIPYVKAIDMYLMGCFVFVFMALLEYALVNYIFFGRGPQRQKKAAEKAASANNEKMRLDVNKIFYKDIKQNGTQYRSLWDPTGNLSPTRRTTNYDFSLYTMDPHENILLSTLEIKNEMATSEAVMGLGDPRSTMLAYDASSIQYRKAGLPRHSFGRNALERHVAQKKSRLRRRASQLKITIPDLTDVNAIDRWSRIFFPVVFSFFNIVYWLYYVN
T2 sequence (P18507 whole entry): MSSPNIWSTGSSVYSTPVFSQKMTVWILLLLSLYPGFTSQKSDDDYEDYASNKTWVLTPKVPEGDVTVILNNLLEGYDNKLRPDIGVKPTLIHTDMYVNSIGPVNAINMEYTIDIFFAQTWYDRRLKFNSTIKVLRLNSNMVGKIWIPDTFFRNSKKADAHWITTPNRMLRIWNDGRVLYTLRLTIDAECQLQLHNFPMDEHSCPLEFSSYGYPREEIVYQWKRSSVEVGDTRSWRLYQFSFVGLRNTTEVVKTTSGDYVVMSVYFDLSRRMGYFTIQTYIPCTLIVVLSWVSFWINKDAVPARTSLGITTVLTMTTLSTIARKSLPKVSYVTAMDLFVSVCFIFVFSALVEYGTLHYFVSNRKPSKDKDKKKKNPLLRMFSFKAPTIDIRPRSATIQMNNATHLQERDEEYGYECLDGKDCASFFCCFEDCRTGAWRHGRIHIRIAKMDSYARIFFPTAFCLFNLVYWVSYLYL

[4] = target: T1, GABA-A receptor; alpha-1/beta-2/gamma-2 (Homo sapiens); test: Additive positive allosteric modulation of GABAA alpha1beta2gamma2 receptor (unknown origin) stably expressed in CHO cells assessed as activation of GABA-induced response at 0.5 to 8 uM in presence of etazolate by FLIPR assay; details: filed as positive allosteric modulator, dose 0.5-8 µM
How it was run: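 In the FLIPR membrane-potential assay on α1β2γ2-CHO cells, compound at 0.5–8.0 μM was tested with etazolate at a fixed concentration (0.78 μM per the methods). 2 μM GABA was added at 295 s. The fluorescence change at 270–330 s was normalized to 200 μM GABA. Controls were 2 μM GABA, 200 μM GABA and 0.2% DMSO.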

[5] = target: T1, GABA-A receptor; alpha-1/beta-2/gamma-2 (Homo sapiens); test: Additive positive allosteric modulation of GABAA alpha1beta2gamma2 receptor (unknown origin) stably expressed in CHO cells assessed as activation of GABA-induced response at 0.5 to 8 uM in presence of diazepam by FLIPR assay; details: filed as positive allosteric modulator, dose 0.5-8 µM
How it was run: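 α1β2γ2-CHO cells were run in the FLIPR membrane-potential assay. Activation was the fluorescence change at 270–330 s, normalized to 200 μM GABA. Controls were 2 μM GABA, 200 μM GABA and 0.2% DMSO.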

[6] = target: T1, GABA-A receptor; alpha-1/beta-2/gamma-2 (Homo sapiens); test: Positive allosteric modulation of GABAA alpha1beta2gamma2 receptor (unknown origin) stably expressed in CHO cells assessed as activation of GABA-induced response at 5 uM in presence of flumazenil by FLIPR assay; details: filed as positive allosteric modulator
How it was run: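 For the benzodiazepine-site test, α1β2γ2-CHO cells in the FLIPR membrane-potential assay received compound at 5 μM plus flumazenil at 0.001–10 μM, with 2 μM GABA added at 295 s. Activation was the fluorescence change at 270–330 s, normalized to 200 μM GABA. Controls were 2 μM GABA, 200 μM GABA and 0.2% DMSO.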

Structure (SMILES)	EC50 [3] [µM]	also measured
O=C(/C=C/C=C/c1ccc2c(c1)OCO2)N1CCCCC1 [PIPERINE]	5.8	
C=CCc1ccc(O)c(-c2cc(CC=C)ccc2O)c1 [MAGNOLOL]	4.8	
CC1=C2[C@H](/C=C(\C)C(=O)O)CC[C@@H](C)[C@H]2CC1 [VALERENIC ACID]	12.6	

The next compounds have a lower EC50 [3] than those just listed; values first:

EC50 [3] [µM]	Structure (SMILES)	also measured
4.6	C=C/C(C)=C/C[C@]1(C)[C@H](C)C[C@H](OC(C)=O)[C@]23C(=C[C@@H](OC(C)=O)C[C@@H]12)[C@@H](OC(C)=O)O[C@H]3OC(C)=O	
1.4	C=C/C(C)=C/C[C@]1(C)[C@H](C)C[C@H](OC)[C@]23C(=C[C@@H](OC(C)=O)C[C@@H]12)[C@@H](OC(C)=O)O[C@H]3OC(C)=O	Activity [1]: Dde; Activity [2]: Active; Activity [4]: Active; Activity [5]: Active; Activity [6]: Active
0.5	C=C/C(C)=C/C[C@]1(C)[C@H](C)C[C@H](O)[C@]23C(=C[C@@H](OC(C)=O)C[C@@H]12)[C@@H](OC(C)=O)O[C@H]3OC(C)=O	
